# Measured values as given in ChEMBL document CHEMBL2396522, “Synthesis and pharmacological profiling of analogues of benzyl quinolone carboxylic acid (BQCA) as allosteric modulators of the M1 muscarinic receptor” (J Med Chem, 2013).
# Target: T1, Muscarinic acetylcholine receptor M1 (Homo sapiens, UniProt P11229)
# T1 sequence (P11229 whole entry): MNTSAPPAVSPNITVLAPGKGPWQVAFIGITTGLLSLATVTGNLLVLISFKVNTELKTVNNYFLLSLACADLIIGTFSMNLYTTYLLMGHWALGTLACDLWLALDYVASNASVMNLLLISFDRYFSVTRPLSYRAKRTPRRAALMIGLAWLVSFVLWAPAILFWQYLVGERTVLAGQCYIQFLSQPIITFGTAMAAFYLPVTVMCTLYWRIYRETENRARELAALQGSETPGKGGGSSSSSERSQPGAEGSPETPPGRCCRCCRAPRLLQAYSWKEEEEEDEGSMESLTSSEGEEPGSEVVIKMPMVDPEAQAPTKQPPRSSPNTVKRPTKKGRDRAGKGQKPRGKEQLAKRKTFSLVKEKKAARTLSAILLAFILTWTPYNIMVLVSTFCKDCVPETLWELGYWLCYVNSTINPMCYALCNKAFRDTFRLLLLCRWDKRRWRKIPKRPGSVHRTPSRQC
# Experiment: Allosteric modulation of human muscarinic M1 acetylcholine receptor expressed CHO cells assessed as intracellular calcium mobilization after 1 hr by Fluo-4-AM based fluorescence assay
# Assay type: functional, cell-based
# Method in brief: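 Cells were FlpInCHO-hM1, serum-starved overnight, then loaded 1 h at 37 °C with 1 μM Fluo-4-AM in Ca2+ buffer (pH 7.4, 4 mM probenecid). ACh titrations with or without increasing modulator concentrations were co-added at 20 s. Curves were fitted to an operational model of allosterism (αβ, τB). Experiments were done three to four times in duplicate.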
row,SMILES,EC50 [nM]
1,COc1ccc(Cn2cc(C(=O)O)c(=O)c3c(F)ccc(F)c32)cc1,31.6

# Target: T1, Muscarinic acetylcholine receptor M1
# Experiment: Agonist activity at human muscarinic M1 acetylcholine receptor expressed CHO cells assessed as intracellular calcium mobilization after 1 hr by Fluo-4-AM based fluorescence assay
# Assay type: functional, cell-based
# Method in brief: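 FlpInCHO cells stably expressing human M1 were seeded at 20000/well, grown 8 h at 37 °C in DMEM with 5% FBS, and serum-starved overnight. They were loaded 1 h at 37 °C with 1 μM Fluo-4-AM in HEPES Ca2+ buffer (0.5% BSA, 4 mM probenecid, pH 7.4). Modulator alone was added at 20 s and fluorescence was read at 485/520 nm over 100 s. Peak minus baseline was normalized to 100 μM ATP. Efficacy came from an operational model of allosteric agonism.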
row,SMILES,EC50 [nM]
1,COc1ccc(Cn2cc(C(=O)O)c(=O)c3c(F)ccc(F)c32)cc1,31.6

# Target: T2, Muscarinic acetylcholine receptor M1 (Homo sapiens) (UniProt P11229)
# T2 sequence (whole entry): T1 sequence (P11229 whole entry)
# Experiment: Displacement of [3H]-NMS from human muscarinic M1 acetylcholine receptor expressed CHO cells after 4 hrs by scintillation counting
# Assay type: cell-based
# Method in brief: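 Whole FlpInCHO cells stably expressing human M1 mAChR, 20000/well, grown 8 h at 37 °C then serum-starved overnight. Binding buffer 10 mM HEPES, 100 mM NaCl, 10 mM MgCl2, pH 7.4. […] Ice-cold 0.9% NaCl washes, scintillation counting. Curves fitted to allosteric ternary complex model giving pKB and log α.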
row,pKb,SMILES
1,4.96,NCC#Cc1ccc(Cn2cc(C(=O)O)c(=O)c3c(F)ccc(F)c32)cc1
2,5.55,O=C(O)c1cn(Cc2cccc(-c3ccccc3)c2)c2c(F)ccc(F)c2c1=O
3,5,O=C(O)c1cn(Cc2ccccc2-c2ccccc2)c2c(F)ccc(F)c2c1=O
4,4.66,COc1ccc(Cn2cc(C#N)c(=O)c3c(F)ccc(F)c32)cc1
5,5.32,CCOC(=O)c1cn(Cc2ccc(-c3ccccc3)cc2)c2c(OC)ccc(F)c2c1=O
6,5.12,CCOC(=O)c1cn(Cc2ccc(OC)cc2)c2c(F)ccc(F)c2c1=O
7,4.73,O=C(O)c1cn(-c2ccc(-c3ccccc3)cc2)c2ccccc2c1=O
8,5.84,COc1ccc(F)c2c(=O)c(C(=O)O)cn(Cc3ccc(-c4ccccc4)cc3)c12
9,3.75,CCOC(=O)c1cn(Cc2ccc(-c3ccccc3)cc2)c2c(F)ccc(F)c2c1=O
10,4.08,CCOC(=O)c1cn(Cc2ccc(-c3ccccc3)cc2)c2c(OC)cccc2c1=O
11,4.82,CCOC(=O)c1cn(Cc2ccc(OC)cc2)c2c(OC)ccc(F)c2c1=O
12,4.97,COc1ccc(Cn2cc(C(=O)N3CCOCC3)c(=O)c3c(F)ccc(F)c32)cc1
13,4.62,COc1ccc(Cn2cc(C(=O)O)c(=O)c3c(OC)cccc32)cc1
14,4.66,O=C(O)c1cn(CC2CCN(C(=O)Nc3ccccc3)CC2)c2ccccc2c1=O
15,4.86,COc1ccc(Cn2cc(C(=O)O)c(=O)c3c(F)ccc(OC)c32)cc1
16,4.82,O=C(O)c1cn(CC2CCNCC2)c2ccccc2c1=O
17,4.51,CCOC(=O)c1cn(Cc2ccc(OC)cc2)c2c(OC)cccc2c1=O
18,4.35,COc1ccc(Cn2cc(C(=O)NC(C)=O)c(=O)c3c(F)ccc(F)c32)cc1

row,pKb,SMILES
1,4.72,COc1ccc(Cn2cc(C(=O)O)c(=O)c3ccccc32)cc1
2,4.71,COc1ccc(Cn2cc(C(=O)N3CCCCC3)c(=O)c3c(F)ccc(F)c32)cc1
3,5.36,O=C(O)c1cn(Cc2ccc(-c3ccccc3)cc2)c2c(F)ccc(F)c2c1=O
4,4.7,CC(C)(C)OC(=O)N1CCC(Cn2cc(C(=O)O)c(=O)c3ccccc32)CC1
5,4.97,COc1ccc(Cn2cc(-c3nnn[nH]3)c(=O)c3c(F)ccc(F)c32)cc1
6,4.75,COc1ccc(Cn2cc(C(=O)O)c(=O)c3cccc(OC)c32)cc1
7,4.8,COc1ccc(Cn2cc(C(=O)NO)c(=O)c3c(F)ccc(F)c32)cc1
8,5.13,O=C(O)c1cn(CC2CCN(Cc3ccccc3)CC2)c2ccccc2c1=O
9,5.16,CCOC(=O)c1cn(Cc2ccc(-c3ccccc3)cc2)c2cccc(OC)c2c1=O
10,4.63,COc1ccc(Cn2cc(C(=O)NS(C)(=O)=O)c(=O)c3c(F)ccc(F)c32)cc1
11,4.48,COc1ccc(Cn2cc(C(=O)N(C)C)c(=O)c3c(F)ccc(F)c32)cc1
12,5.71,COc1cccc2c(=O)c(C(=O)O)cn(Cc3ccc(-c4ccccc4)cc3)c12
13,4.65,COc1ccc(-n2cc(C(=O)O)c(=O)c3ccccc32)cc1
14,4.8,COc1ccc(Cn2cc(C(=O)Nc3ccccc3)c(=O)c3c(F)ccc(F)c32)cc1
15,4.22,CCOC(=O)c1cn(Cc2ccc(OC)cc2)c2cccc(OC)c2c1=O
16,5.67,COc1cccc2c1c(=O)c(C(=O)O)cn2Cc1ccc(-c2ccccc2)cc1
17,5.55,O=C(O)c1cn(Cc2ccc(-c3ccccc3)cc2)c2c(F)ccc(O)c2c1=O

row,SMILES,pKb
1,COc1ccc(Cn2cc(C(=O)NCCO)c(=O)c3c(F)ccc(F)c32)cc1,4.65
2,COc1ccc(Cn2cc(C(=O)NCc3ccccc3)c(=O)c3c(F)ccc(F)c32)cc1,4.63
3,COc1ccc(Cn2cc(C(=O)N[C@H]3CCCC[C@@H]3O)c(=O)c3c(F)ccc(F)c32)cc1,4.99
4,COc1ccc(Cn2cc(C(=O)NN3CCCCC3)c(=O)c3c(F)ccc(F)c32)cc1,5.07
5,COc1ccc(Cn2cc(C(=O)O)c(=O)c3c(F)ccc(F)c32)cc1,4.96
6,COc1ccc(Cn2cc(C(N)=O)c(=O)c3c(F)ccc(F)c32)cc1,5.17
7,CCNC(=O)c1cn(Cc2ccc(OC)cc2)c2c(F)ccc(F)c2c1=O,5.78
8,CNC(=O)c1cn(Cc2ccc(OC)cc2)c2c(F)ccc(F)c2c1=O,4.92
